Reference: ChEMBL document CHEMBL1806473, “Structure-based optimization of click-based histone deacetylase inhibitors” (Eur J Med Chem, 2011)

What was measured:
NCI-H522 = assay: Cytotoxicity against human NCI-H522 cells; type: cell-based
How it was run: (§1)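 Tested in the NCI in vitro disease-oriented human tumour cell line screen, with screening performed by NCI. Growth was read by SRB signal over the drug incubation period at five concentrations: 100, 10, 1.0, 0.1 and 0.01 μM. GI50 is the concentration that reduces growth of treated cells to half that of control cells.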

LOX IMVI = assay: Cytotoxicity against human LOXIMVI cells; type: cell-based
U-251 [1] = assay: Cytotoxicity against human U251 cells; type: cell-based
How it was run: (§2)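 Screened by NCI in its in vitro disease-oriented human tumour cell line panel. Compounds tested at five concentrations (100, 10, 1.0, 0.1 and 0.01 μM). Growth read by sulforhodamine B (SRB) signal. GI50 is the concentration reducing growth of treated cells to half that of control cells during the drug incubation.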

SN12C [2] = assay: Antiproliferative activity against human SN12C cells by SRB assay; type: functional
How it was run: (§3)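 Tested in the NCI in vitro human tumor cell line screen, run by the National Cancer Institute. Each compound was given at five concentrations (100, 10, 1.0, 0.1 and 0.01 μM). GI50 is the drug concentration that reduces growth of treated cells to half that of control cells during drug incubation, judged from the SRB signal.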

MDA-MB-435 [3] = assay: Antiproliferative activity against human MDA-MB-435 cells by SRB assay; type: functional; how it was run: as §3
U-251 [4] = assay: Antiproliferative activity against human U251 cells by SRB assay; type: functional
How it was run: (§4)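 Cell growth was tested in the NIH in vitro disease-oriented human tumor cell line screen, which NCI ran for these compounds. Compounds were tested at five concentrations (100, 10, 1.0, 0.1 and 0.01 μM), and growth was read by SRB signal. GI50 is the drug concentration that reduces growth of treated cells to half that of control cells during drug incubation.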

NCI-H23 [5] = assay: Cytotoxicity against human NCI-H23 cells; type: cell-based
OVCAR-5 = assay: Antiproliferative activity against human OVCAR5 cells by SRB assay; type: functional; how it was run: as §3
MOLT-4 = assay: Antiproliferative activity against human MOLT4 cells by SRB assay; type: functional; how it was run: as §3
OVCAR-8 [6] = assay: Antiproliferative activity against human OVCAR8 cells by SRB assay; type: functional; how it was run: as §3
DU-145 [7] = assay: Antiproliferative activity against human DU145 cells by SRB assay; type: functional; how it was run: as §3
A498 = assay: Cytotoxicity against human A498 cells; type: cell-based
SK-MEL-28 = assay: Antiproliferative activity against human SK-MEL-28 cells by SRB assay; type: functional; how it was run: as §3
MDA-MB-435 [8] = assay: Cytotoxicity against human MDA-MB-435 cells; type: cell-based
SK-MEL-2 [9] = assay: Cytotoxicity against human SK-MEL-2 cells; type: cell-based; how it was run: as §1
HT-29 = assay: Cytotoxicity against human HT-29 cells; type: cell-based; how it was run: as §1
786-0 = assay: Antiproliferative activity against human 786-0 cells by SRB assay; type: functional; how it was run: as §3
HOP-62 [10] = assay: Cytotoxicity against human HOP62 cells; type: cell-based; how it was run: as §1
BT-549 [11] = assay: Cytotoxicity against human BT549 cells; type: cell-based
HOP-92 [12] = assay: Antiproliferative activity against human HOP92 cells by SRB assay; type: functional; how it was run: as §3
NCI-H23 [13] = assay: Antiproliferative activity against human NCI-H23 cells by SRB assay; type: functional; how it was run: as §3
HCT-116 = assay: Antiproliferative activity against human HCT116 cells by SRB assay; type: functional; how it was run: as §3
SF-295 = assay: Antiproliferative activity against human SF295 cells by SRB assay; type: functional; how it was run: as §3
K562 [14] = assay: Antiproliferative activity against human K562 cells by SRB assay; type: functional; how it was run: as §3
MCF7 = assay: Cytotoxicity against human MCF7 cells; type: cell-based
Histone deacetylase = assay: Inhibition of HDAC in human HeLa cells using Ac-Arg-Gly-Lys(Ac)-AMC as fluorescent substrate after 20 mins by fluorescence assay; type: cell-based
RXF 393 [15] = assay: Antiproliferative activity against human RXF393 cells by SRB assay; type: functional; how it was run: as §3
K562 [16] = assay: Cytotoxicity against human K562 cells; type: cell-based
SF-268 [17] = assay: Cytotoxicity against human SF268 cells; type: cell-based; how it was run: as §1
A549 [18] = assay: Antiproliferative activity against human A549 cells by SRB assay; type: functional; how it was run: as §3
NCI-H322M = assay: Antiproliferative activity against human NCI-H322M cells by SRB assay; type: functional; how it was run: as §3
HOP-62 [19] = assay: Antiproliferative activity against human HOP62 cells by SRB assay; type: functional; how it was run: as §3
SW-620 [20] = assay: Antiproliferative activity against human SW620 cells by SRB assay; type: functional; how it was run: as §4
DU-145 [21] = assay: Cytotoxicity against human DU145 cells; type: cell-based; how it was run: as §1
SK-MEL-5 [22] = assay: Cytotoxicity against human SK-MEL-5 cells; type: cell-based
HOP-92 [23] = assay: Cytotoxicity against human HOP92 cells; type: cell-based
EKVX = assay: Antiproliferative activity against human EKVX cells by SRB assay; type: functional; how it was run: as §3
NCI-H460 = assay: Cytotoxicity against human NCI-H460 cells; type: cell-based
UACC-62 = assay: Cytotoxicity against human UACC62 cells; type: cell-based; how it was run: as §2
OVCAR-3 = assay: Cytotoxicity against human OVCAR3 cells; type: cell-based; how it was run: as §1
NCI-H226 [24] = assay: Cytotoxicity against human NCI-H226 cells; type: cell-based
[25] = Antiproliferative activity against human Hs 578T cells by SRB assay; type: functional; how it was run: as §3
ACHN [26] = assay: Cytotoxicity against human ACHN cells; type: cell-based
SK-MEL-2 [27] = assay: Antiproliferative activity against human SK-MEL-2 cells by SRB assay; type: functional; how it was run: as §3
ACHN [28] = assay: Antiproliferative activity against human ACHN cells by SRB assay; type: functional; how it was run: as §3
CCRF-CEM = assay: Cytotoxicity against human CCRF-CEM cells; type: cell-based
NCI-H226 [29] = assay: Antiproliferative activity against human NCI-H226 cells by SRB assay; type: functional; how it was run: as §3
OVCAR-8 [30] = assay: Cytotoxicity against human OVCAR8 cells; type: cell-based
T47D = assay: Cytotoxicity against human T47D cells; type: cell-based; how it was run: as §2
MDA-MB-231 = assay: Cytotoxicity against human MDA-MB-231 cells; type: functional; how it was run: as §1
A549 [31] = assay: Cytotoxicity against human A549 cells; type: cell-based; how it was run: as §1
MDA-MB-468 = assay: Antiproliferative activity against human MDA-MB-468 cells by SRB assay; type: functional; how it was run: as §3
SF-539 = assay: Antiproliferative activity against human SF539 cells by SRB assay; type: functional; how it was run: as §3
BT-549 [32] = assay: Antiproliferative activity against human BT549 cells by SRB assay; type: functional; how it was run: as §3
SW-620 [33] = assay: Cytotoxicity against human SW620 cells; type: cell-based; how it was run: as §2
SK-MEL-5 [34] = assay: Antiproliferative activity against human SK-MEL-5 cells by SRB assay; type: functional; how it was run: as §3
RXF 393 [35] = assay: Cytotoxicity against human RXF393 cells; type: cell-based; how it was run: as §1
SNB-19 = assay: Cytotoxicity against human SNB19 cells; type: cell-based; how it was run: as §2
SN12C [36] = assay: Cytotoxicity against human SN12C cells; type: cell-based; how it was run: as §2
IGROV-1 = assay: Cytotoxicity against human IGROV1 cells; type: cell-based
HCT-15 = assay: Antiproliferative activity against human HCT15 cells by SRB assay; type: functional; how it was run: as §3
SF-268 [37] = assay: Antiproliferative activity against human SF268 cells by SRB assay; type: functional; how it was run: as §3
CAKI-1 = assay: Antiproliferative activity against human Caki1 cells by SRB assay; type: functional; how it was run: as §3
SNB-75 = assay: Cytotoxicity against human SNB75 cells; type: cell-based; how it was run: as §2

O=C(/C=C/c1cn(C(/C=C/c2ccccc2)Cc2ccccc2)nn1)NO (centres undefined)
LC50 (NCI-H522): 6360 nM | LC50 (LOX IMVI): 4620 nM | LC50 (U-251 [1]): 5840 nM | GI50 (SN12C [2]): 2340 nM | GI50 (MDA-MB-435 [3]): 866 nM | GI50 (U-251 [4]): 948 nM | LC50 (NCI-H23 [5]): 8680 nM | GI50 (OVCAR-5): 426 nM | GI50 (MOLT-4): 493 nM | GI50 (OVCAR-8 [6]): 630 nM | GI50 (DU-145 [7]): 1080 nM | LC50 (A498): 5460 nM | GI50 (SK-MEL-28): 1300 nM | LC50 (MDA-MB-435 [8]): 15700 nM | LC50 (SK-MEL-2 [9]): 49200 nM | LC50 (HT-29): > 100000 nM | GI50 (786-0): 1380 nM | LC50 (HOP-62 [10]): 18300 nM | LC50 (BT-549 [11]): > 100000 nM | GI50 (HOP-92 [12]): 1080 nM | GI50 (NCI-H23 [13]): 1510 nM | GI50 (HCT-116): 382 nM | GI50 (SF-295): 291 nM | GI50 (K562 [14]): 1050 nM | LC50 (MCF7): 93200 nM | IC50 (Histone deacetylase): 77 nM | GI50 (RXF 393 [15]): 1210 nM | LC50 (K562 [16]): > 100000 nM | LC50 (SF-268 [17]): 9170 nM | GI50 (A549 [18]): 1410 nM | GI50 (NCI-H322M): 1370 nM | GI50 (HOP-62 [19]): 1440 nM | GI50 (SW-620 [20]): 892 nM | LC50 (DU-145 [21]): 46300 nM | LC50 (SK-MEL-5 [22]): 5300 nM | LC50 (HOP-92 [23]): 11600 nM | GI50 (EKVX): 1460 nM | LC50 (NCI-H460): 27200 nM | LC50 (UACC-62): 6340 nM | LC50 (OVCAR-3): 8700 nM | LC50 (NCI-H226 [24]): 46800 nM | GI50 [25]: 934 nM | LC50 (ACHN [26]): 13700 nM | GI50 (SK-MEL-2 [27]): 1890 nM | GI50 (ACHN [28]): 1230 nM | LC50 (CCRF-CEM): > 100000 nM | GI50 (NCI-H226 [29]): 2440 nM | LC50 (OVCAR-8 [30]): > 100000 nM | LC50 (T47D): 61700 nM | LC50 (MDA-MB-231): 53900 nM | LC50 (A549 [31]): 64600 nM | GI50 (MDA-MB-468): 1520 nM | GI50 (SF-539): 1140 nM | GI50 (BT-549 [32]): 1620 nM | LC50 (SW-620 [33]): 13600 nM | GI50 (SK-MEL-5 [34]): 879 nM | LC50 (RXF 393 [35]): 7610 nM | LC50 (SNB-19): 18800 nM | LC50 (SN12C [36]): > 100000 nM | LC50 (IGROV-1): 8180 nM | GI50 (HCT-15): 1590 nM | GI50 (SF-268 [37]): 1220 nM | GI50 (CAKI-1): 440 nM | LC50 (SNB-75): 9830 nM
